Experimental data as given in ChEMBL document CHEMBL4680093 (J Med Chem, 2016).

Key:
[1] = Cmax in dog at 4 mg/kg, po; type: ADME, organism-based, Canis lupus familiaris; design: route oral, dose 4 mg/kg; conditions: in vivo
[2] = target: Voltage-gated inwardly rectifying potassium channel KCNH2 (Homo sapiens, UniProt Q12809); experiment: Inhibition of human ERG expressed in CHO cells by whole-cell patch clamp assay; type: cell-based
Summary of the method: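 hERG channels stably expressed in CHO cells were recorded by whole-cell patch clamp, and an IC50 was estimated.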

[3] = Volume of distribution at steady state in mouse at 1 mg/kg, iv; type: ADME, organism-based; conditions: in vivo, read-out: Vdss
Summary of the method: (§1)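 Single-dose PK study. The iv dose was given in 10% hydroxypropyl-β-cyclodextrin and the oral dose in 0.5% methylcellulose/1% Tween80. Mouse and rat received 1 mg/kg iv and 5 mg/kg po. Dog received 0.5 mg/kg iv and 4 mg/kg po. CL, Vss, t1/2, AUC, Cmax, tmax and F were derived.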

[4] = In-vivo inhibition of 11beta-HSD1 activity in C57BL/6 mouse liver assessed as reduction in cortisone to-cortisol conversion at 10 mg/kg, po measured after 6 hrs by ELISA; type: functional; conditions: C57BL/6, Liver
Summary of the method: (§2)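 Male C57BL/6 mice dosed orally once at 3, 10 or 30 mg/kg in sterile water containing 0.5% methylcellulose and 1% Tween80, then sacrificed at 2 or 6 h. Liver and epididymal fat pads incubated ex vivo in culture medium containing cortisone. Cortisol formed was measured by ELISA and reported as % inhibition versus vehicle.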

[5] = test system: Mus musculus; experiment: Improvement in lipid profile in C57BL/6-Lep^ob (ob/ob) mouse assessed as LDL cholesterol level at 20 mg/kg, po dosed once daily for 25 days (reference value: 30.3 +/- 0.8 mg/dl); type: functional; conditions: time 25 day
[6] = target: Cytochrome P450 2C19 (Homo sapiens, UniProt P33261); experiment: Inhibition of CYP2C19 in pooled human liver microsomes using mephenytoin as substrate in presence of NADPH incubated for 10 mins by LC-MS/MS analysis
[7] = Ratio of drug level in brain to plasma of mouse at 10 mg/kg, po measured after 2 hrs post dose; type: ADME, organism-based; conditions: read-out: BPR
Summary of the method: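 C57BL/6 mice received a single oral dose of 10 mg/kg in 0.5% methylcellulose/1% Tween80. Animals were sacrificed 2 h post-dose. Compound was measured in brain, liver, adipose and plasma (nmol/g), and tissue/plasma ratios were calculated.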

[8] = Ratio of unbound drug level in mouse plasma at 10 mg/kg, po measured after 2 hrs post dose to IC50 for mouse 11beta-HSD1; type: ADME, organism-based; conditions: in vivo
[9] = Drug level in mouse brain at 10 mg/kg, po measured after 2 hrs post dose; type: ADME, organism-based; conditions: in vivo
Summary of the method: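 C57BL/6 mice given a single oral 10 mg/kg dose in 0.5% methylcellulose plus 1% Tween80. Sacrifice at 2 h post-dose, with collection of brain, liver, adipose and plasma. Compound concentration expressed as nmol/g, along with tissue/plasma ratio.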

[10] = target: Cytochrome P450 3A4 (Homo sapiens, UniProt P08684); experiment: Inhibition of CYP3A4 in pooled human liver microsomes using midazolam as substrate in presence of NADPH incubated for 10 mins by LC-MS/MS analysis
[11] = target: T1, Cytochrome P450 1A2 (Homo sapiens, UniProt P05177); experiment: Inhibition of CYP1A2 in pooled human liver microsomes using phenacetin as substrate in presence of NADPH incubated for 10 mins by LC-MS/MS analysis
T1 sequence (P05177 whole entry): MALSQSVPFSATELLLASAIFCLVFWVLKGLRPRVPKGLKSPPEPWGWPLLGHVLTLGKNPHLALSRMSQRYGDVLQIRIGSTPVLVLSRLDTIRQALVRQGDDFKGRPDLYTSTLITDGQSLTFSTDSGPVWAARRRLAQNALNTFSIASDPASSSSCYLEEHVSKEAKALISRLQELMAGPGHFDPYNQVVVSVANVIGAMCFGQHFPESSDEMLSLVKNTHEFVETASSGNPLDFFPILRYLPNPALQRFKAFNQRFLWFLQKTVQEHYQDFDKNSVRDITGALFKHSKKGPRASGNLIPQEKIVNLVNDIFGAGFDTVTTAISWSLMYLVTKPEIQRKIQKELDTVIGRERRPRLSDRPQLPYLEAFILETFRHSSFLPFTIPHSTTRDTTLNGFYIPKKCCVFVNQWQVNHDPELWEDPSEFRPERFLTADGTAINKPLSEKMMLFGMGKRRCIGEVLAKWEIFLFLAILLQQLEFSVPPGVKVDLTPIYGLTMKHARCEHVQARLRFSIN

[12] = Volume of distribution at steady state in rat at 1 mg/kg, iv; type: ADME, organism-based; conditions: in vivo, read-out: Vdss; summary of the method: as §1
[13] = target: 11-beta-hydroxysteroid dehydrogenase 1 (Homo sapiens, UniProt P28845); experiment: Inhibition of human 11beta-HSD1 expressed in HEK293 cells using cortisone by ELISA
[14] = Reduction in nonfasting blood glucose level in C57BL/6-Lep^ob (ob/ob) mouse at 20 mg/kg, po dosed once daily for 25 days and co-treated with 300 mg/kg. po QD for 25 days metformin relative to control; design: scale not given: the % may be the effect or the level left; conditions: time 25 day
[15] = Ratio of unbound Cmax in mouse plasma at 10 mg/kg, po measured after 2 hrs post dose to IC50 for human ERG expressed in CHO cells; type: ADME, organism-based; conditions: in vivo
[16] = target: T2, UDP-glucuronosyltransferase 1A1 (Homo sapiens, UniProt P22309); experiment: Inhibition of UGT1A1 (unknown origin); type: ADME
T2 sequence (P22309 whole entry): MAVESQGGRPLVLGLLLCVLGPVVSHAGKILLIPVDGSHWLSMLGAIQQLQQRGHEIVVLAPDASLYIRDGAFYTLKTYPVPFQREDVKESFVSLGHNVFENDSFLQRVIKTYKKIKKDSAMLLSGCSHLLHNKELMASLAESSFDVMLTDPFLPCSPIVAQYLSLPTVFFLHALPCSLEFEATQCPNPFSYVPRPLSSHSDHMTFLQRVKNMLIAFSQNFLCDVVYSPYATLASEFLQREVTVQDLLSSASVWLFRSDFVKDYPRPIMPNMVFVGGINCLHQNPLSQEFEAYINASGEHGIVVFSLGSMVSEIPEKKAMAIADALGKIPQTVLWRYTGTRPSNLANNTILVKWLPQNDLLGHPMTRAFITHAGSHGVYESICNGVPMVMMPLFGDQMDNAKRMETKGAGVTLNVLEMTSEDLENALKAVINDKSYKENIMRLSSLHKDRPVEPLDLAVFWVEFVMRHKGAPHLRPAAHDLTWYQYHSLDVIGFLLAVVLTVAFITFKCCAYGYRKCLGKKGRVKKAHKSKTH

[17] = In-vivo inhibition of 11beta-HSD1 activity in C57BL/6 mouse liver assessed as reduction in cortisone to-cortisol conversion at 30 mg/kg, po measured after 2 hrs by ELISA; type: functional; conditions: C57BL/6, Liver; summary of the method: as §2
[18] = Tmax in dog at 4 mg/kg, po; type: ADME, organism-based, Canis lupus familiaris; conditions: in vivo; summary of the method: as §1

Chain of Cytochrome P450 2C19 (P33261 whole entry): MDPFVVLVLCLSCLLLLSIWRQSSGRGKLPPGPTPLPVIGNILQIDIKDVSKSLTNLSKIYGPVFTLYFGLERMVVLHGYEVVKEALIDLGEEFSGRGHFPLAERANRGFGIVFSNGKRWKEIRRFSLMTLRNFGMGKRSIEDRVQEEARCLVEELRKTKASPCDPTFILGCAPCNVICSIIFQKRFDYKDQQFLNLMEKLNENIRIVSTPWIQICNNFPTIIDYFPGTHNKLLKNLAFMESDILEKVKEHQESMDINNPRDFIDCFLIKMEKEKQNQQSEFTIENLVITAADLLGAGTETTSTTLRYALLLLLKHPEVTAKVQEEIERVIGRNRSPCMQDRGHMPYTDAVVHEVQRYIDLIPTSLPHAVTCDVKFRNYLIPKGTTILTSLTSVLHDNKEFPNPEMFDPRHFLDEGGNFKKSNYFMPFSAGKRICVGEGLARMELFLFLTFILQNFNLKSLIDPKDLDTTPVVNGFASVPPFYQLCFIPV
Chain of Voltage-gated inwardly rectifying potassium channel KCNH2 (Q12809 whole entry): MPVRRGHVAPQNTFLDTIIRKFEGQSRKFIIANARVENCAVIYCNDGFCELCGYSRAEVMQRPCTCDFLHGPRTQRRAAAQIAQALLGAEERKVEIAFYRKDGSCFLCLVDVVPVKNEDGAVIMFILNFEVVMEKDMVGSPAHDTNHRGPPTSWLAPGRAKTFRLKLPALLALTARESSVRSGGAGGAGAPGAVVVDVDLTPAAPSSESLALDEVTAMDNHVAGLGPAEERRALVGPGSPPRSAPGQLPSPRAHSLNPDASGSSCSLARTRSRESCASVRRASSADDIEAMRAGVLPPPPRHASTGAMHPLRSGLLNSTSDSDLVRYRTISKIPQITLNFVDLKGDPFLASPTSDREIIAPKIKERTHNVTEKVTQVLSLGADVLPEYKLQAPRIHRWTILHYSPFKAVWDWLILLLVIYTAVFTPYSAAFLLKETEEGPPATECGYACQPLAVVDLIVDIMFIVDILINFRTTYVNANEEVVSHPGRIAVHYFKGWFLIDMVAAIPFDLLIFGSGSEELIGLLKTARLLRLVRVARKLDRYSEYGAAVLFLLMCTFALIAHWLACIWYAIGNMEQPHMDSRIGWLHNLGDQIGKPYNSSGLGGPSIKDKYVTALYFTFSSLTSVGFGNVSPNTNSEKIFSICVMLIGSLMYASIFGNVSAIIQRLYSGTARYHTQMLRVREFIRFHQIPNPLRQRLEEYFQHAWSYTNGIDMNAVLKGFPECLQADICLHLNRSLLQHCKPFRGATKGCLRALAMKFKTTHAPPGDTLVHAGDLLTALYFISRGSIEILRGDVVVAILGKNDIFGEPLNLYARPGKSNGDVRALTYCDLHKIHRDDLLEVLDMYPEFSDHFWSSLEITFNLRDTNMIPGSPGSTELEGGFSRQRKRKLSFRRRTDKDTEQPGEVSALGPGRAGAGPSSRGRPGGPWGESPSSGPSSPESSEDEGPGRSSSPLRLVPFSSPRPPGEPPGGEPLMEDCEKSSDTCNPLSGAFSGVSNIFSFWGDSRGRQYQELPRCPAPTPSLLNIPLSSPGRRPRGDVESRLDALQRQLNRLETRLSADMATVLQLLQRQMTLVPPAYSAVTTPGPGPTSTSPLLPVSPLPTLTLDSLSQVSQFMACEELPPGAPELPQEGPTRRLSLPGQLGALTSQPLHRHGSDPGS
Chain of Cytochrome P450 3A4 (P08684 whole entry): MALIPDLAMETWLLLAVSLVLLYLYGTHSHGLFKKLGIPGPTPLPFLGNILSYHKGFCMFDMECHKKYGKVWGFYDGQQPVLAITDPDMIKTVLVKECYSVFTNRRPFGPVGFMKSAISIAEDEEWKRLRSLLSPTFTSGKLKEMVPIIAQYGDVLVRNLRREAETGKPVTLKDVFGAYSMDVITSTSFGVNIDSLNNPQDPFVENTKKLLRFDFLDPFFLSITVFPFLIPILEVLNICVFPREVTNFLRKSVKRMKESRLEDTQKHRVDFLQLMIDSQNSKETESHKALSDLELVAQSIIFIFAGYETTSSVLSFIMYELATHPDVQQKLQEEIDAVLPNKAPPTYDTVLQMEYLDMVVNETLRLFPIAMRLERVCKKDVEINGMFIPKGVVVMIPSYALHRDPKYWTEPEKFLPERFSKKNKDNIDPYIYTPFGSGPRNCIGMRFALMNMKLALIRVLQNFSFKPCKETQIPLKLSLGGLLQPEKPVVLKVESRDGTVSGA
Chain of 11-beta-hydroxysteroid dehydrogenase 1 (P28845 whole entry): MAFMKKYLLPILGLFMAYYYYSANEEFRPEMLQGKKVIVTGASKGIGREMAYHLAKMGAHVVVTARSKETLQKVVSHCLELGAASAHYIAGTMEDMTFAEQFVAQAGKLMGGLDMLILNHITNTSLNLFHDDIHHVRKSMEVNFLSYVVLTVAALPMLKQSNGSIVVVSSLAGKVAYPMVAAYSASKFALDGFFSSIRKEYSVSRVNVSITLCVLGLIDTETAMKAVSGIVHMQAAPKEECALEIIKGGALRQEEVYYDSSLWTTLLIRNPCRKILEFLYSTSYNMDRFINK

C[C@@H]1CN(c2ccc(S(C)(=O)=O)cc2F)CCN1c1nccc(C(=O)NC2C3CC4CC2CC(O)(C4)C3)n1 (stereo partly drawn)
Cmax [1]: 1120 ng/mL | IC50 [2]: 8 µM | Vd [3]: 1.1 L/kg | inhibition in vivo at 10 mg/kg [4]: 87% | Activity [5]: 17.1 mg/dL | IC50 [6]: > 10 µM | Kp at 2 h [7]: 0.04 | Ratio [8]: > 50 | Drug uptake [9]: 0.41 nmol/g | IC50 [10]: > 10 µM | IC50 [11]: > 10 µM | Vd [12]: 2.1 L/kg | IC50 [13]: 0.0044 µM | Activity [14]: 33% | Ratio [15]: > 30 | IC50 [16]: 5.6 µM | inhibition in vivo at 30 mg/kg [17]: 91% | Tmax [18]: 2.1 h
